High-throughput results: PubChem BioAssay, several laboratories
Shown are actives, neighbours in structure and some others; about 3.1% of the full set was active somewhere.
PAFAH1B3 FP inh: PAFAH1B3 (human) inhibition | inhibition, % at 3.39 µM | recombinant PAFAH1B3, FP-rhodamine probe, fluorescence polarization | Q15102 | 340,000 compounds, 0.28% hits;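 active = inhibition above the screen-wide average of all tested compounds plus 3 SD, cut at about 25% in these data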;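 note: 0% = enzyme with DMSO only and 100% = wells lacking PAFAH1B3 protein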
Target sequence (Q15102 whole entry, looked up): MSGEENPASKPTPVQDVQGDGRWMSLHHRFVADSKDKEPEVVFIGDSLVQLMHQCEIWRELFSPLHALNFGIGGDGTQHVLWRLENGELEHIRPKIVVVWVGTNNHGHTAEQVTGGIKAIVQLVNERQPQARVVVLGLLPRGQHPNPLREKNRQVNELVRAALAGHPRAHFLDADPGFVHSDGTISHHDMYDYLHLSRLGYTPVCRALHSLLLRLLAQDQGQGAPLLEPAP
PAFAH2 inh: PAFAH2 (human) inhibition | recombinant PAFAH2, FP-rhodamine activity probe, fluorescence polarization | 340,000 compounds, 0.99% hits | Q99487 | inhibition, % at 3.39 µM;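 active = inhibition above the mean over all tested compounds plus 3 SD, cut at about 30% in these data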;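 note: inhibitors block probe labeling of enzyme so polarization drops; 0% = enzyme with DMSO and 100% = wells lacking PAFAH2 protein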
Apaf-1 inh: blocks human Apaf-1 apoptosome activity; O14727; reconstituted apoptosome caspase-3 activity, DEVD-Rh110 fluorescence; inhibition, % at 20 µM; 330,000 compounds, 0.71% hits; AID 489030; active = inhibition of at least 40% at 20 µM;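 note: plate controls were DMSO wells for no effect and DEVD-CHO caspase inhibitor wells for full effect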
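Medium: Hepes buffer, pH 7.5 / System: biochemical Apaf-1 apoptosome reconstitution / Measured by: Rh110 fluorescence, excitation 480 nm, emission 540 nm / Times: compound with Apaf-1, dATP, procaspase-3 30 min, then 50 min reaction, room temperature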
pPAFAH inh: inhibitors of human plasma PAF acetylhydrolase (pPAFAH); recombinant pPAFAH, FP-rhodamine probe fluorescence polarization; inhibition, % at 3.39 µM; Q13093; 330,000 compounds, 1.5% hits;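 active = inhibition above the mean inhibition across the screen plus 3 SD, cut at about 25% in these data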;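 note: inhibitors block binding of the rhodamine activity-based probe so polarization drops; 0% = enzyme with DMSO and 100% = wells lacking pPAFAH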
Target sequence (Q13093 whole entry, looked up): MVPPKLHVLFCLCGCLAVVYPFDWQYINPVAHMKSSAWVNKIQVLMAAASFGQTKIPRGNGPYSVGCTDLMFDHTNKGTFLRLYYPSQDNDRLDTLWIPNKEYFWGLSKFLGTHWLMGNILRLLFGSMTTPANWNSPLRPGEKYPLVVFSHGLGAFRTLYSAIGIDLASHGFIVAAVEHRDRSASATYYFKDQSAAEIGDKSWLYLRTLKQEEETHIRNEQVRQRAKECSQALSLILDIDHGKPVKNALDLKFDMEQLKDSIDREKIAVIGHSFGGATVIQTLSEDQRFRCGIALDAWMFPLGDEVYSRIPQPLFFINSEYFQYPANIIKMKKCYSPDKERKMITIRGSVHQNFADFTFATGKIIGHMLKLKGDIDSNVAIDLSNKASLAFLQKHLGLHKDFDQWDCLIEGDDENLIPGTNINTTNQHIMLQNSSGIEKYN
PAFAH1B2 FP inh: PAFAH1B2 (human) inhibition | recombinant PAFAH1B2, FP-rhodamine activity probe, fluorescence polarization | inhibition, % at 3.39 µM | 340,000 compounds, 1.2% hits | P68402;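 active = inhibition above the mean of all tested compounds plus 3 SD, cut at about 24% in these data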;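 note: 0% = enzyme with DMSO and 100% = wells lacking PAFAH1B2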
Active calls of the source: *; · = no result given; ! = a repeat was not active.

SMILES	PAFAH1B3 FP inh	PAFAH2 inh	Apaf-1 inh	pPAFAH inh	PAFAH1B2 FP inh
CC(=O)Nc1ccc(Cc2ccncc2)cc1	13.3	-9.9	-3.4	1.8	-3.5
CC(C)n1c(N2CCN(C(=O)c3cccs3)CC2)nc2ccccc21	3.4	-3.7	7.0	-2.4	4.4
Cc1nc2cc3ccccc3cc2c(=O)[nH]1	7.0	0.1	-8.2	26.5*	-0.1
O=C1NC(=O)/C(=C/c2ccccc2OCc2ccccc2)S1	9.8	4.7	3.8	2.6	16.4
Oc1ccc(N=Nc2ccc3c(c2)OCCO3)c2ncccc12	8.7	-1.8	4.6	27.8*	5.3
CC(C)[C@H](N)c1nnc(SCc2ccc(Cl)cc2)o1	6.5	-6.3	4.0	-1.3	34.2*
COc1ccc(/C=C/C(=O)CC(O)(c2ccccc2)C(F)(F)F)cc1 (configuration not stated)	10.2	10.0	5.1	-4.0	25.5*
CCCCc1cc(=O)oc2cc(C)cc(OCC(=O)NC(Cc3ccc(Cl)cc3)C(=O)O)c12 (configuration not stated)	4.1	-0.7	0.2	6.3	30.1*
O=c1[nH]c(-c2ccccc2)c(-c2ccccc2)o1	10.2	-1.2	0.7	2.9	2.5
CCN(CC)c1ccc(C(=O)OCC(=O)NC(C)(C)C)cc1	3.7	81.1*	2.0	34.0*	6.7
O=C(CN1CCN(S(=O)(=O)c2ccc(Br)cc2)CC1)N/N=C/c1ccco1	3.8	12.8	3.2	4.0	29.9*
CCOc1ccc([C@@H]2CC=C(C(=O)O)[C@H](c3ccc(F)cc3)N2S(=O)(=O)c2ccc(C)cc2)cc1	6.8	-2.0	12.5	3.7	19.0
O=C(/C=C/c1ccco1)NC(=S)Nc1ccccc1O	·	·	0.9	23.5	·
COc1cccc2cc(C(=O)NCc3ccccc3)c(=N)oc12	7.7	0.0	31.9	7.7	-0.2
Cc1ccccc1C1CC(=O)Oc2cc(O)ccc21 (configuration not stated)	40.6*	40.1*	7.8	32.0*	33.7*
CC(=O)Oc1ccc2c(=O)oc(-c3ccccc3C)nc2c1	12.1	24.7	9.6	-1.0	-0.6
CCOc1ccc(S(=O)(=O)NCCC(=O)NC2CCC(C)CC2)cc1 (configuration not stated)	8.5	0.6	1.3	4.8	4.9
COc1ccccc1C(=O)OCC(=O)NC(=O)NC1CCCC1	3.6	10.1	-5.7	-0.5	4.9
CCN(CC)C(=O)CSc1nc2c(sc(=S)n2-c2ccc(C)cc2C)c(=O)[nH]1	-0.9	3.2	11.4	11.1	1.2
O=C(CN1C(=O)C(=O)c2ccccc21)NCCc1ccccc1	5.5	1.3	2.1	11.6	-1.4
COc1ccc(C2=NN(c3nc(-c4ccccc4)c(CC(=O)O)s3)C(c3ccco3)C2)cc1 (configuration not stated)	-7.3	3.2	·	29.8*	-3.1
O=C(c1ccc2ccccc2n1)N1CCN(S(=O)(=O)c2ccc(Cl)cc2)CC1	1.7	2.4	11.0	0.4	27.5*
O=C(C1CCCCC1)N1CCN(S(=O)(=O)c2ccc(Cl)cc2)CC1	2.3	-4.0	-5.9	3.6	27.3*
COc1ccc(-c2cc3ccccc3oc2=O)cc1NC(=O)c1ccc([N+](=O)[O-])o1	1.8	6.4	-21.1	24.9*	4.0
O=S(=O)(Nc1ccc(Cl)cc1)c1ccc2c(c1)CCO2	-5.1	0.2	1.9	31.6*	19.7
SMILES	PAFAH1B3 FP inh	PAFAH2 inh	Apaf-1 inh	pPAFAH inh	PAFAH1B2 FP inh
O=C(Nc1ccncc1)c1cc2ccccc2cc1O	10.0	7.5	37.2	10.5	10.2
Nc1cccc2c1C(=O)N(CCOc1ccccc1F)C2=O	0.1	-6.4	-1.7	-2.8	2.0
Oc1c(Br)cc(Br)cc1/C=N/n1c(-c2ccccc2)n[nH]c1=S	7.2	-0.6	-2.1	7.2	6.8
COc1ccc(-c2cc(=O)[nH][nH]2)cc1	1.2	1.9	17.4	5.4	6.3
CN1CCN(S(=O)(=O)c2ccc(-c3ccc(Cl)cc3)cc2)CC1	-1.9	-3.4	5.9	-0.8	2.2
CC(=O)Nc1ccc(NC(=O)c2cc(=O)c3ccccc3o2)cc1	5.4	0.6	-5.1	27.7*	3.5
Cc1ccc(S(=O)(=O)N2CCC(=O)N(C(COCc3ccc(Cl)cc3)C(C)C)CC2)cc1 (configuration not stated)	6.3	4.5	19.6	2.8	17.7
COc1ccc(CNC(=O)COC(=O)CCOc2ccccc2)cc1	-5.6	-7.7	-9.4	13.2	-1.1
CN1CCN(S(=O)(=O)c2ccc(Cl)cc2)CC1	10.7	-0.8	5.1	-8.6	25.1*!
CCCCCCc1cc2cc(-c3nnc(-c4cc(OC)c(OC)c(OC)c4)o3)c(=O)oc2cc1O	·	·	62.9*	5.4	·
CN(C)c1ccc(C(=O)N2CCCC(CCC(=O)N3CCN(c4ccccn4)CC3)C2)cc1 (configuration not stated)	5.3	1.8	-4.5	26.3*	4.2
COc1ccc(CNC(=O)COc2ccc(S(=O)(=O)N3CCCCC3)cc2)cc1	2.2	2.0	11.7	27.5*	-0.9
Cc1cccn2c(=O)c(C=NCc3ccco3)c(Nc3ccc(SC(F)F)cc3)nc12	-0.9	-5.1	7.6	34.4*	2.0
O=C(O)CN1C(=O)/C(=C2\C(=O)N(Cc3ccccc3Cl)c3ccccc32)SC1=S	8.7	3.0	·	2.6	25.7*
COc1cccc(CCNC(=O)CCCC(=O)c2ccccc2)c1	9.3	1.4	4.2	3.0	2.7
COc1ccc(-n2cc(-c3ccccc3)c3c(N4CC(C)OC(C)C4)ncnc32)cc1 (configuration not stated)	10.9	-10.6	-4.2	-1.5	-2.8
Cc1c(C(=O)Nc2cccc([N+](=O)[O-])c2)sc2ncn(CC(=O)N3CCOCC3)c(=O)c12	0.1	4.7	1.8	-3.1	1.6
N/C(=N\OC(=O)c1ccccc1)c1ccn[nH]1	5.8	-4.0	0.3	5.6	1.3
O=C(CSc1ccc2ccccc2c1)NCCc1ccc(O)c(O)c1	5.6	4.0	12.9	26.8*	10.8
O=C(CCC(=O)OCc1ccc([N+](=O)[O-])cc1Cl)Nc1ccccc1	2.5	-2.2	-4.5	1.6	-3.5
O=C(O)c1cccc(S(=O)(=O)N(Cc2ccccc2)c2cccc(C(F)(F)F)c2)c1	-0.3	1.4	7.9	28.1*	23.9
CCN(CC)S(=O)(=O)c1cc(C(=O)OCC(=O)NC2CCCc3ccccc32)ccc1C (configuration not stated)	7.0	67.4*	16.6	26.9*	1.1
COc1cc(OC)c(NC(=O)CCNS(=O)(=O)c2ccc3c(c2)oc(=O)n3C)cc1Cl	1.8	6.1	-7.8	24.7*	-3.0
CC(=O)C(N=Nc1ccccc1)(Sc1nnc(-c2ccccc2)n1-c1ccccc1)C(=O)Nc1ccccc1 (configuration not stated)	-5.3	-10.0	-1.4	-0.2	26.3*
S=C1NCCOCCOCCOCCN1	-1.4	-4.8	-1.4	0.6	1.4
